We go through 13 compounds from ChEMBL document CHEMBL1154293, “Sesquiterpenoids and benzofuranoids from the marine-derived fungus Aspergillus ustus 094102” (J Nat Prod, 2009).

SMILES strings stand for the structures. Where only a bound is given, the exact number is not on record here.

For test [1], the system named is A549. As to the kind of experiment: Cytotoxicity against human A549 cells after 24 hrs by SRB assay. The test is classed as functional, cell-based. The conditions noted are these: A549, 24 h.
Another test has as its system HL-60. In words: Cytotoxicity against human HL60 cells after 72 hrs by MTT assay. The conditions noted are these: HL-60, 72 h. The test is classed as functional, cell-based. An outline of the steps:
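HL-60 human tumor cells were plated 24 h ahead, then given various compound concentrations continuously for 72 h. Proliferation inhibition was measured by MTT tetrazolium reduction, and IC50 was derived from the inhibition rates. Etoposide (VP-16) was the positive control.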

Test [2] relates to A549. In words: Cytotoxicity against human A549 cells after 72 hrs by SRB assay. As to conditions: A549, 72 h. A general note: The SRB assay estimates cell density from bound dye.

In the case of `CC(C)(O)C1Cc2ccc(/C=C\CO)c(CO)c2O1` (stereo unspecified), the IC50 with A549 [1] and with HL-60 was over 100 µM in each case.

Consider `CC1=CC(=O)[C@H]2C(C)(C)[C@@H](O)CC[C@]2(C)[C@@]1(O)CO` [USTUSOL A], for which the IC50 in the test on HL-60 and in the test with A549 [2] was over 100 µM in each case.

With `CC1=CC(=O)[C@H]2C(C)(C)C[C@@H](O)C[C@]2(C)[C@@]1(O)CO` [USTUSOL B], the IC50 with HL-60 and in the test with A549 [2] was over 100 µM throughout.

With `CO[C@@H]1C=C(CO)[C@](O)(CO)[C@@]2(C)CCCC(C)(C)[C@H]12` [USTUSOL C], the IC50 in the test on HL-60 and with A549 [2] was over 100 µM in each case.

As for `CC(O)C/C=C/C=C/C=C/C(=O)OC1C=C2COC(=O)[C@]2(O)[C@@]2(C)CCCC(C)(C)[C@H]12` (stereo partly specified) [USTUSOLATE B], the IC50 in the test with HL-60 and in the test on A549 [2] was over 100 µM throughout.

Consider `CC(O)C/C=C/C=C/C(=O)O[C@@H]1C=C2COC(=O)[C@]2(O)[C@@]2(C)CCCC(C)(C)[C@H]12` (stereo partly specified) [USTUSOLATE C], for which the IC50 is over 100 µM in the test on HL-60 and 10.5 µM in the test with A549 [2].

As to `COC(/C=C/C=C/C(=O)O[C@@H]1C=C2COC(=O)[C@]2(O)[C@@]2(C)CCCC(C)(C)[C@H]12)OC` [USTUSOLATE D], the IC50 with HL-60 and with A549 [2] was over 100 µM each time.

Turning to `CC1(C)CCC[C@@]2(C)[C@H]1[C@H](OC(=O)/C=C/C=C/C=O)C=C1COC(=O)[C@@]12O` [USTUSOLATE E], the IC50 with HL-60 is 9 µM; in the test with A549 [2], over 100 µM.

Turning to `CC(C)=C1Oc2c(ccc(CC(C)O)c2CO)C1=O` (stereo unspecified) [USTUSORANE A], the IC50 in the test on HL-60 and in the test with A549 [2] was over 100 µM in each case.

With `CC1=Cc2ccc3c(c2CO1)OC(=C(C)C)C3=O` [USTUSORANE B], the IC50 in the test on HL-60 and with A549 [2] was over 100 µM each time.

For `CO[C@H]1O[C@H](C)Cc2ccc3c(c21)OC(=C(C)C)C3=O` [USTUSORANE C], the IC50 with HL-60 and in the test with A549 [2] was over 100 µM throughout.

On to `CO[C@H]1O[C@H](C)Cc2ccc3c(c21)OC(C(C)C)C3=O` (stereo partly specified) [USTUSORANE D], for which the IC50 in the test with HL-60 and with A549 [2] was over 100 µM throughout.

For `CC(O)Cc1ccc2c(c1CO)OC(C(C)(C)O)C2` (stereo unspecified) [USTUSORANE E], the values for the IC50 with HL-60 and in the test with A549 [2] were 0.13 µM and over 100 µM, respectively.

The IC50 is the concentration at which inhibition is half-maximal.
